Rows were chosen to be rich in hits. Some 3.5% of all compounds tested hit in one or more screens of this group.
MrgX1 agonist: human MrgX1 receptor agonism, primary screen; MrgX1-HEK293 cells, Fluo-4 calcium fluorescence, agonist mode; active compounds read high; actives 0.44% (n = 310,000); B-score at 10 µM;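 active means calcium response B-score plate-corrected fluorescence ratio at least 3 library SD, with starting fluorescence B-score inside 5 SD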
Target sequence (Q96LB2 whole entry, looked up): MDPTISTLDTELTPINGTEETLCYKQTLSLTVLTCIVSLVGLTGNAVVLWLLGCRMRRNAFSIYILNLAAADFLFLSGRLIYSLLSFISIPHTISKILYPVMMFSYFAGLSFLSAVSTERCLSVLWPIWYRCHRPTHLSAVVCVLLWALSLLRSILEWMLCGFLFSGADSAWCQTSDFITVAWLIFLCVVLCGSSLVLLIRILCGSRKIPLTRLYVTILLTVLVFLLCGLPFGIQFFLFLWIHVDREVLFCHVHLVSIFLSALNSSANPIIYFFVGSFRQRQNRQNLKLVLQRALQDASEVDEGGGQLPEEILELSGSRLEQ
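Test system: HEK293 cells stably expressing human MrgX1 receptor; Input: fifteen thousand cells per well; Dosing: compound delivered in addition one of three; Schedule: overnight seeding, then 1 h dark dye loading; Technique: Fluo-4 NW calcium fluorescence; Measure: B-scored fluorescence response ratio; Controls: positive and negative controls per plate.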
RGS4 pot: RGS4 potentiation or activation; actives 0.92% (n = 310,000); HEK293 M3R/inducible RGS4, carbachol calcium flux Fluo4; active compounds read low; B-score at 10 µM; AID 463111;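 active means B-score of the integrated calcium signal more than 4 SD below the library mean, with starting fluorescence not abnormally high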;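 further: negative B-score means reduced calcium response which marks RGS4 activation or potentiation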
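Also added: carbachol at ECmax as muscarinic agonist stimulus; Assay system: HEK293 cells with stable M3R and inducible RGS4; Timing: overnight RGS4 induction, 30 min dye load 37 °C, 20 min compound RT; Measured by: Fluo4-AM (2 µM) calcium-flux fluorescence, kinetic read.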
RGS4 inh: inhibitors of human RGS4; AID 463165; HEK293 M3R/RGS4 inducible, Fluo-4 calcium flux; active compounds read high; triggered by carbachol at its EC20; actives 0.45% (n = 310,000); B-score at 10 µM;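 active means B-score, a plate-corrected calcium signal, over three deviations above library mean, with baseline fluorescence within five deviations of library mean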;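 further: RGS4 expression induced by doxycycline in cells with stable M3 receptor; B-score is computed from the integrated fluorescence ratio over baseline after carbachol; higher B-score means a larger calcium signal and so more RGS4 inhibition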
Target sequence (P49798 whole entry, looked up): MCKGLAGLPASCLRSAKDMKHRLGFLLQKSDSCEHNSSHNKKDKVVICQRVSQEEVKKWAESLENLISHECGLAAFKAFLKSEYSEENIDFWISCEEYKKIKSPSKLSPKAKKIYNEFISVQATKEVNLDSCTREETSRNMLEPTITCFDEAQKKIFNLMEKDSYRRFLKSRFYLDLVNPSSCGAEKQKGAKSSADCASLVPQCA
MrgX1 PAM: allosterically activates human MrgX1 receptor signaling; actives 0.63% (n = 310,000); MrgX1-HEK293, Fluo-4 calcium flux, FDSS; active compounds read high; B-score at 10 µM; Q96LB2;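 active means plate-corrected calcium response at least 3 library SD above typical, normal starting fluorescence, not activating the receptor alone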;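 further: compound read alongside a low EC10 to EC30 dose of BAM8-22 agonist; peak minus trough fluorescence over baseline measured at the second addition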
MrgX1 antag: blocks BAM8-22 activation of human MrgX1 receptor; Q96LB2; MRGX1-HEK293 calcium flux, Fluo-4, BAM8-22 antagonism; active compounds read low; B-score at 10 µM; actives 1.3% (n = 310,000);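 active means calcium-response B-score plate-corrected more than 3 library SD below zero, starting fluorescence within 5 deviations, no agonist response on first addition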;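 further: peak minus trough fluorescence over baseline after final BAM8-22 challenge near maximal dose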
Numbers without * were called inactive; ! = not active in a repeat.

What do the screens show for `Cc1cccc(C)c1N=Nc1c(C)cc(O)cc1C`?
MrgX1 agonist: inactive; RGS4 pot: inactive; RGS4 inh: inactive; MrgX1 PAM: inactive; MrgX1 antag: inactive

Results for CC1=CC(=O)C(C(C)C)=C/C1=N\OC(=O)c1cccc2nc(C)oc12 ?
MrgX1 agonist: inactive; RGS4 pot: inactive; RGS4 inh: inactive; MrgX1 PAM: inactive; MrgX1 antag: -5.05*

How did CCOC(=O)C1=C(COCCN)NC(C)=C(C(=O)OC)C1c1ccccc1Cl (centres undefined) do in these assays?
MrgX1 agonist: 27.1*!; RGS4 pot: inactive; RGS4 inh: inactive; MrgX1 PAM: inactive; MrgX1 antag: inactive

How did Cc1ccc2c(c1)N(CC(=O)NC(C)CCc1ccccc1)C(=O)c1cccnc1O2 (centres undefined) do in these assays?
MrgX1 agonist: inactive; RGS4 pot: inactive; RGS4 inh: inactive; MrgX1 PAM: inactive; MrgX1 antag: inactive

Results for COc1ccccc1C(=O)NCCC(=O)N(C)CC(=O)Nc1ccc(C)cc1 ?
MrgX1 agonist: inactive; RGS4 pot: inactive; RGS4 inh: inactive; MrgX1 PAM: inactive; MrgX1 antag: -5.17*

What do the screens show for `O=C(CC(=O)c1ccccc1O)c1cccc(F)c1`?
MrgX1 agonist: inactive; RGS4 pot: inactive; RGS4 inh: inactive; MrgX1 PAM: inactive; MrgX1 antag: inactive

What do the screens show for `Cn1/c(=N\NC(=O)c2ccccc2Cl)sc2ccccc21`?
MrgX1 agonist: 31.4*; RGS4 pot: inactive; RGS4 inh: inactive; MrgX1 PAM: inactive; MrgX1 antag: inactive

How did Cc1ccccc1C(=O)Nc1cccc(NC(=S)NC(=O)c2cccs2)c1 do in these assays?
MrgX1 agonist: inactive; RGS4 pot: inactive; RGS4 inh: inactive; MrgX1 PAM: inactive; MrgX1 antag: inactive

How did O=C1CNC(=S)N1C(CO)c1ccccc1 (centres undefined) do in these assays?
MrgX1 agonist: inactive; RGS4 pot: inactive; RGS4 inh: inactive; MrgX1 PAM: inactive; MrgX1 antag: inactive

How did COc1ccccc1C1CC(c2c(-c3ccccc3)c3cc(Cl)ccc3[nH]c2=O)=NN1S(C)(=O)=O (centres undefined) do in these assays?
MrgX1 agonist: inactive; MrgX1 PAM: inactive; MrgX1 antag: inactive

Results for CC12CCC(C(=O)N(CSC(=S)N/N=C\c3ccccc3O)C1=O)C2(C)C (centres undefined) ?
MrgX1 agonist: inactive; RGS4 pot: inactive; RGS4 inh: inactive; MrgX1 PAM: 9.33*; MrgX1 antag: inactive

Results for O=C(NCc1cccc(F)c1)C1CCN(C(=O)c2sccc2-n2cccc2)CC1 ?
MrgX1 agonist: inactive; RGS4 pot: inactive; RGS4 inh: inactive; MrgX1 PAM: inactive; MrgX1 antag: inactive

What do the screens show for `CCOc1cccc2c1OC(c1cc(OC)c(OC)c(OC)c1)N1N=C(c3ccc(C)o3)CC21` (centres undefined)?
MrgX1 agonist: inactive; RGS4 pot: inactive; RGS4 inh: inactive; MrgX1 PAM: inactive; MrgX1 antag: -5.81*

How did O=C(O)CCS(=O)(=O)c1nc(-c2cccs2)cc(C(F)(F)F)n1 do in these assays?
MrgX1 agonist: inactive; RGS4 pot: inactive; RGS4 inh: inactive; MrgX1 PAM: inactive; MrgX1 antag: inactive

What do the screens show for `COc1ccc(CC(=O)NNS(=O)(=O)c2ccccc2)cc1OC`?
MrgX1 agonist: inactive; RGS4 pot: inactive; RGS4 inh: inactive; MrgX1 PAM: inactive; MrgX1 antag: -8.01*

What do the screens show for `CC1(C)CC2CC(C)(CN2/C=N/c2sc3c(c2C#N)CC(C)(C)NC3(C)C)C1` (centres undefined)?
MrgX1 agonist: inactive; RGS4 pot: inactive; RGS4 inh: inactive; MrgX1 PAM: inactive; MrgX1 antag: -4.53*

How did COc1ccc(OC)c(/C=C2\Oc3cc(OCC(=O)N4CCC[C@H]4C(=O)O)ccc3C2=O)c1 do in these assays?
MrgX1 agonist: 31.4*; RGS4 pot: inactive; RGS4 inh: inactive; MrgX1 PAM: inactive; MrgX1 antag: inactive

Results for O=C(NCc1ccc(F)cc1)C(c1ccccc1)N(CC1CCCO1)C(=O)Cn1nnc2ccccc21 (centres undefined) ?
MrgX1 agonist: inactive; RGS4 pot: inactive; RGS4 inh: inactive; MrgX1 PAM: inactive; MrgX1 antag: inactive

Results for Cc1ccc(C(=O)NC(=S)NNC(=O)COc2ccccc2C)cc1 ?
MrgX1 agonist: inactive; RGS4 pot: -8.7*; RGS4 inh: inactive; MrgX1 PAM: inactive; MrgX1 antag: inactive

How did N#Cc1c(NC(=S)NC(=O)c2ccccc2)sc2c1CCN(CCc1ccccc1)C2 do in these assays?
MrgX1 agonist: 57.7*; RGS4 pot: inactive; RGS4 inh: inactive; MrgX1 PAM: inactive; MrgX1 antag: inactive

How did CSc1nnc(C)c(=O)n1COC(=O)c1ccc(S(=O)(=O)N(C)C)cc1 do in these assays?
MrgX1 agonist: inactive; RGS4 pot: inactive; RGS4 inh: inactive; MrgX1 PAM: inactive; MrgX1 antag: inactive

What do the screens show for `COc1ccc(-c2c[n+](CC(=O)N3c4ccccc4Sc4ccccc43)c3n2CCC3)cc1`?
MrgX1 agonist: inactive; RGS4 pot: -8.93*; RGS4 inh: inactive; MrgX1 PAM: inactive; MrgX1 antag: inactive

How did O=C(CC(C(=O)O)c1ccc(Cl)cc1)c1ccc(Cl)c(Cl)c1 (centres undefined) do in these assays?
MrgX1 agonist: inactive; RGS4 pot: inactive; RGS4 inh: inactive; MrgX1 PAM: inactive; MrgX1 antag: inactive

How did CCC(C)(C)NC(=O)C(c1ccc(F)cc1)N(Cc1cccs1)C(=O)c1cnccn1 (centres undefined) do in these assays?
MrgX1 agonist: inactive; RGS4 pot: inactive; RGS4 inh: inactive; MrgX1 PAM: inactive; MrgX1 antag: -5.32*

Results for CC(C)[C@@H](C(=O)NC1CCCC1)N1C(=O)N2CCc3c([nH]c4ccccc34)[C@@]2(C)C1=O ?
MrgX1 agonist: inactive; RGS4 pot: inactive; RGS4 inh: inactive; MrgX1 PAM: inactive; MrgX1 antag: inactive

What do the screens show for `S=C(NNc1ccnc2cc(Cl)ccc12)Nc1ccccc1Cl`?
MrgX1 agonist: inactive; RGS4 pot: inactive; RGS4 inh: inactive; MrgX1 PAM: 6.67*; MrgX1 antag: inactive

What do the screens show for `O=C(OCCN1CCCCC1)c1ccccc1Br`?
MrgX1 agonist: inactive; RGS4 pot: inactive; RGS4 inh: inactive; MrgX1 PAM: inactive; MrgX1 antag: inactive

What do the screens show for `Cc1cccc(C(=O)NC(=S)NNC(=O)COc2c(C)cccc2C)c1`?
MrgX1 agonist: 26.7*; RGS4 pot: inactive; RGS4 inh: inactive; MrgX1 PAM: inactive; MrgX1 antag: inactive

How did CC(Cc1cccs1)NC(=O)Nc1ccc(F)cc1 (centres undefined) do in these assays?
MrgX1 agonist: inactive; RGS4 pot: inactive; RGS4 inh: inactive; MrgX1 PAM: inactive; MrgX1 antag: inactive

Results for CCCCn1c(-c2ccc([N+](=O)[O-])cc2)n[nH]c1=S ?
MrgX1 agonist: inactive; RGS4 pot: -10.2*; RGS4 inh: inactive; MrgX1 PAM: inactive; MrgX1 antag: inactive

High-throughput results (PubChem)
